# From PubChem BioAssay
# A selection: hits, their analogues and other compounds. The true share with any hit is near 3.4%.
# MDM2 E3 inh: Mdm2 E3 ligase (human) inhibition; AID 1230; signal enhancement, % at 5 µM; Q00987; cell-based MDM2 ubiquitination luciferase reporter, 2 h; 0 = plate control, 100 = twice control, blank-subtracted; 210,000 tested, 0.11% active;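 active = signal enhancement of 30% or more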;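 note: luminescence tracks abundance of the self-degrading MDM2-luciferase fusion protein; higher signal means inhibition of MDM2 E3 ligase activity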
#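 system = mammalian cells stably expressing self-ubiquitinating, self-degrading MDM2 E3–luciferase fusion | quantity = 2000 cells per well seeded | incubation = 4 h cell settling then 2 h compound exposure, 37 °C | signal = SteadyLite luminescence, 15 min reagent step | benchmarks = plate control and blank wells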
# Cl transport mod: modulates chloride dependent transport by human KCC2. 190,000 tested, 2.2% active. B-score of Tl+ flux slope (higher = more flux/activation; lower = inhibition) at 10 µM. KCC2 cells, thallium flux FluoZin-2 fluorescence. Q9H2X9. AID 1456;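 active = thallium flux slope and its plate-corrected score both differing from the plate sample mean at a set confidence after two filtering rounds, in either direction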;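 note: slope of fluorescence scaled to starting intensity during 10 to 20 s after thallium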
# Target sequence (Q9H2X9 whole entry, looked up): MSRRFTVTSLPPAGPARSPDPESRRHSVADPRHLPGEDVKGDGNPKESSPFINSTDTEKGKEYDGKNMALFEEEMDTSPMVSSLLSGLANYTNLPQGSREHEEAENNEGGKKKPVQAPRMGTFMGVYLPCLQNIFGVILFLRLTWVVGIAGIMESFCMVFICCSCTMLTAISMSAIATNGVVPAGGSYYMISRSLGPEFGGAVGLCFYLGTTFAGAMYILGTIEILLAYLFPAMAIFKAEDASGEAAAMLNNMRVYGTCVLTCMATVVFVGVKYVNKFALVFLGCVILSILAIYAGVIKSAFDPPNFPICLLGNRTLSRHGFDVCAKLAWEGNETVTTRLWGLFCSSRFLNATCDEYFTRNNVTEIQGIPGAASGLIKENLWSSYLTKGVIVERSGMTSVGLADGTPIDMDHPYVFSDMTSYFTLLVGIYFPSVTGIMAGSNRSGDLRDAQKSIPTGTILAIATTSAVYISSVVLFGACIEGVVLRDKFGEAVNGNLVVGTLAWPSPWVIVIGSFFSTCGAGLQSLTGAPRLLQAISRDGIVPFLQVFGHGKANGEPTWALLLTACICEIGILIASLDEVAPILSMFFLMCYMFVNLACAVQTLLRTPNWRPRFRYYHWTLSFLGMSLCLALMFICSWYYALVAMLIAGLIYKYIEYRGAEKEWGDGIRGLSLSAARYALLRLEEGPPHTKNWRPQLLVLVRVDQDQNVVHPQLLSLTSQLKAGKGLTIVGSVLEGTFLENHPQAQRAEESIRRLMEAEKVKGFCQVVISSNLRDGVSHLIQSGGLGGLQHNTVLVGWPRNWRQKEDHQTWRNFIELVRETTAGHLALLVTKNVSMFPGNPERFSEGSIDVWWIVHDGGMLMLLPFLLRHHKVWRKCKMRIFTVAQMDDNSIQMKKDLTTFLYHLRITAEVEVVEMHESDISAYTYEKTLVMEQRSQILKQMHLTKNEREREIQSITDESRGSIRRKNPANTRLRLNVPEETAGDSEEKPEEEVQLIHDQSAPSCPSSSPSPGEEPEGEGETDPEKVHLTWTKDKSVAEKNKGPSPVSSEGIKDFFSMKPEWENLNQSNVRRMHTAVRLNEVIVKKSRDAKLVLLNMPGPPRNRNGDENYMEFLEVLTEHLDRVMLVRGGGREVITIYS
# ROMK mod: human ROMK K+ channel modulation, primary screen; P48048; Tet-inducible ROMK, thallium flux fluorescence; actives lie on both sides; B-score at 10 µM; 130,000 tested, 2% active; AID 1918;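 active = signal ratio slope over the read window, or its plate-corrected B-score, at least 3 SD from the plate mean, either direction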;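 note: B-score of the F/F0 ratio slope over 7 to 12 s after thallium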
# Redox H2O2 prof: compounds producing H2O2 with reducing agent – biochemical, NIH compound library profiling, artefact control for MLSCN library redox annotation, primary screen; DTT-dependent redox cycling H2O2, phenol red/HRP absorbance; 100% = 100 µM peroxide control, 0% = buffer; activation, % at 10 µM; 200,000 tested, 0.03% active;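 active = activation of at least 50% relative to the plate's high and low controls in the primary single-dose screen; inactive = activation below 50%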;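 note: compound incubated with DTT at 0.8 mM final as the reducing agent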
# PKD1 kinase inh: blocks activity of human protein kinase D1; inhibition, % (no concentration beside the values); 200,000 tested, 0.056% active; Q15139; AID 797; PKD1 kinase fluorescence polarization assay; in the data active = inhibition above about 50%
# p97 inhibitor: human p97 ATPase inhibition | 220,000 tested, 0.42% active | inhibition, % at 8 µM | P55072 | recombinant p97 ATPase, Kinase-Glo ATP luminescence, 3 h; in the data active = inhibition above about 15%;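 note: 0% = DMSO vehicle and 100% = wells lacking enzyme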
# ROMK retest: retested hit modulating human ROMK potassium channel; shares compounds with ROMK mod; ROMK thallium flux, fluorescence ratio; stronger effect = lower value; normalized thallium flux (F/F0 slope) at 10 µM; 3,000 tested, 54% active; AID 1917;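 active = Flux at 10 µM at least 3 SD below or above vehicle control mean in one or both replicates; inconclusive = no clear call, values can overlap the other calls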
# An asterisk follows results filed as active; i = inactive; ? = inconclusive; / = no result shown.
SMILES,MDM2 E3 inh,Cl transport mod,ROMK mod,Redox H2O2 prof,PKD1 kinase inh,p97 inhibitor,ROMK retest
CSc1ccccc1NC(=O)C1CCCO1 (stereo not given),2,/,/,/,/,/,/
CN(C)/C=C1\C(=O)N(c2ccc(Cl)cc2)CS1(=O)=O,-9,-0.57,/,-8,4,-1,/
CCOC(=O)COc1ccc2c(=O)c(-c3ccc(OC)c(OC)c3)c(C(=O)OCC)oc2c1,-8,-2,/,/,/,1,/
Cc1cccc2cc(CN(Cc3cccnc3)C(=O)c3ccccc3F)c(Cl)nc12,1,/,/,2,-2,-2,/
CC1Cc2nc(SCC(=O)N3CCN(c4ccccc4)CC3)n(C)c(=O)c2S1 (stereo not given),-14,/,/,1,-2,0,/
Cc1cc(N2CCN(C)CC2)nc2ccc(NC(=S)NCCCN3CCN(C)CC3)cc12,-7,-0.0049,-0.01,-2,2,0,/
Cc1ccccc1N1C(=O)C(Oc2ccc(Cl)cc2)C1CNCCCOC(C)C (stereo not given),2,0.4,-3.2*,0,-4,2,0.059*
O=C(Nc1ccccc1F)Nc1cc(S(=O)(=O)N2CCOCC2)ccc1N1CCCC1,-4,0.26,-0.26,0,-8,-3,/
Cc1ccc(C(C(=O)NC(C)(C)C)N(C(=O)c2csnn2)c2cccc(F)c2)o1 (stereo not given),-16,0.77,/,2,5,-1,/
CCOc1ccc2c(c1)ncn2Cc1ccccc1,1,-1.1,0.78,0,1,4,/
Cc1ccc(C(NC(=O)C(C)C)c2cc([N+](=O)[O-])c3cccnc3c2O)cc1 (stereo not given),-6,-0.32,3.3*,0,-4,9,0.081
CCCCOC(=O)c1ccc(NC(=O)COC(=O)CSc2nc(C)cc(C)n2)cc1,-13,-0.33,-3.1*,0,5,-5,0.079
Cc1ccc(-n2[nH]c(C)c(/C=N/c3ccccn3)c2=O)cc1,-8,/,/,2,4,-38,/
COC(=O)c1ccc(C(=O)Nc2nnc(-c3cccnc3)o2)cc1,-8,1.2,0.62,-1,-7,6,/
Cc1ccc2c(c1)nnn2C1CCN(CC(=O)Nc2ccccc2N2CCOCC2)CC1,4,/,-4.2*,-4,0,-9,0.055*
C1CCN(c2nc(N3CCCCC3)nc(N3CCNCC3)n2)CC1,-11,0.36,-3*,4,-6,-4,0.067*
CCN(CC)CCN1C(=O)c2oc3ccccc3c(=O)c2C1c1ccccc1 (stereo not given),-9,/,0.31,-5,-12,2,/
Cc1ccc(N(C(=O)c2cc3ccccc3oc2=O)C2C=CS(=O)(=O)C2)cc1 (stereo not given),-8,0.017,/,0,-8,5,/
CSC1=C(C#N)C(c2ccccc2Cl)C(C(C)=O)=C(C)N1 (stereo not given),12,-0.78,0.041,0,7,-2,/
N=c1nc(N)nc2n1NC(c1ccc(F)cc1)=CS2,6,i,/,1,-6,3,/
COc1ccc(Oc2ccccc2/C=C/C(=O)O)cc1,-3,0.28,/,2,-10,0,/
CCC(=O)N1N=C(c2ccc(NS(C)(=O)=O)cc2)CC1c1ccc(C)cc1 (stereo not given),-9,/,1.6,0,0,-4,/
Cc1ccsc1/C=N/NC(=O)c1cc(-c2ccncc2)nc2ccccc12,-13,/,4.8*,0,9,4,?
Cc1ccccc1NN1C(=O)C=CC1=O,-4,0.42,/,-3,-4,5,/
O=C(/C=N/O)Nc1ccc2sc3ccccc3c2c1,-12,-0.66,-2.8*,/,/,12,0.064*
COCCNC(=O)/C(C#N)=C/c1c(F)cccc1Cl,-9,0.22,-3.7*,-2,-2,3,0.037*
COC(=O)CSC1=C(C#N)C(c2ccc(C)o2)CC(=O)N1 (stereo not given),-9,0.84,2.7*,0,-1,-3,0.077
COc1ccc(C(c2nnnn2C(C)(C)C)N2CCN(c3nc4ccccc4s3)CC2)cc1 (stereo not given),-19,-0.45,/,-1,-1,4,/
O=C(c1ccc([N+](=O)[O-])cc1)N(Cc1ccc(Br)cc1)N1C(=O)CCCC1=O,-10,/,-7.3*,0,-6,-1,0.037*
